# Results taken from ChEMBL document CHEMBL1208666, “Novel 6,8-dibromo-4(3H)quinazolinone derivatives of anti-bacterial and anti-fungal activities” (2010).
# Calls of active or inactive are those of the source. No cut-off for these calls is given here.
# Legend:
# Bacillus cereus [1] = assay: Antibacterial activity against Bacillus cereus after 24 hrs by agar streak dilution method; format: functional
# Summary of the method: (§1)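 Agar streak dilution on Mueller Hinton agar. Compound stock in DMSO was added in graded amounts to molten sterile agar at 40–50 °C. This was poured 3–4 mm deep and left to solidify. Bacterial suspension of about 10^5 cfu/ml was applied to the serially diluted plates. Plates were incubated at 37 °C for 24 h to read the MIC. Strains were food-poisoning isolates from animal byproducts.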
# Escherichia coli [2] = assay: Antibacterial activity against Escherichia coli O157 after 24 hrs by agar streak dilution method; format: functional; conditions: O157, 24 h
# Listeria monocytogenes [3] = assay: Antibacterial activity against Listeria monocytogenes at 100 ug/ml after 24 hrs by paper disc diffusion technique; format: functional; conditions: read-out: IZ
# Summary of the method: (§2)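 Paper disc diffusion on Mueller Hinton agar, autoclaved at 120 °C for 30 min. Medium at 40–50 °C was seeded at 1 ml/100 ml with a 10^5 cfu/ml suspension matched to 0.9 McFarland. It was poured 3–4 mm deep, and discs with compound in DMSO were laid on it. Plates were pre-incubated 1 h at room temperature, then 37 °C for 24 h. The inhibition zone was measured.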
# Bacillus cereus [4] = assay: Antibacterial activity against Bacillus cereus at 100 ug/ml after 24 hrs by paper disc diffusion technique; format: functional; conditions: read-out: IZ; summary of the method: as §2
# Listeria monocytogenes [5] = assay: Antibacterial activity against Listeria monocytogenes after 24 hrs by agar streak dilution method; format: functional; summary of the method: as §1
# Staphylococcus aureus [6] = assay: Antibacterial activity against Staphylococcus aureus after 24 hrs by agar streak dilution method; format: functional; summary of the method: as §1
# Pseudomonas aeruginosa [7] = assay: Antibacterial activity against Pseudomonas aeruginosa after 24 hrs by agar streak dilution method; format: functional; summary of the method: as §1
# Aspergillus flavus [8] = assay: Antifungal activity against Aspergillus flavus at 100 ug/ml after 48 hrs by paper disc diffusion technique; format: functional; conditions: for zone of inhibition at 100 µg/mL: read-out: IZ
# Summary of the method: (§3)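 Paper disc diffusion on Sabouraud dextrose agar, autoclaved at 120 °C for 30 min. Medium at 40–50 °C was seeded at 1 ml/100 ml with a 10^5 cfu/ml fungal suspension matched to 0.9 McFarland. It was poured 3–4 mm deep, and compound discs in DMSO were applied. Plates were pre-incubated 1 h at room temperature, then 28 °C for 48 h. The inhibition zone was recorded.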
# Aspergillus flavus [9] = assay: Antifungal activity against Aspergillus flavus after 48 hrs by agar streak dilution method; format: functional
# Summary of the method: (§4)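 Fungal MIC by agar streak dilution on Sabouraud dextrose agar. Compound stock in DMSO was added in graded amounts to molten sterile medium at 40–50 °C. This was poured 3–4 mm deep and left to solidify. Fungal suspension of about 10^5 cfu/ml was applied to the serially diluted plates. Plates were incubated at 37 °C for 48 h.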
# Salmonella typhimurium [10] = assay: Antibacterial activity against Salmonella Typhimurium at 100 ug/ml after 24 hrs by paper disc diffusion technique; format: functional, Salmonella enterica subsp. enterica serovar Typhimurium; conditions: Salmonella enterica, read-out: IZ; summary of the method: as §2
# Escherichia coli [11] = assay: Antibacterial activity against Escherichia coli O157 at 100 ug/ml after 24 hrs by paper disc diffusion technique; format: functional; conditions: O157, 24 h, read-out: IZ
# Candida albicans [12] = assay: Antifungal activity against Candida albicans at 100 ug/ml after 48 hrs by paper disc diffusion technique; format: functional; summary of the method: as §3
# Pseudomonas aeruginosa [13] = assay: Antibacterial activity against Pseudomonas aeruginosa at 100 ug/ml after 24 hrs by paper disc diffusion technique; format: functional; conditions: read-out: IZ; summary of the method: as §2
# Salmonella typhimurium [14] = assay: Antibacterial activity against Salmonella Typhimurium after 24 hrs by agar streak dilution method; format: functional, Salmonella enterica subsp. enterica serovar Typhimurium; conditions: Salmonella enterica; summary of the method: as §1
# Staphylococcus aureus [15] = assay: Antibacterial activity against Staphylococcus aureus at 100 ug/ml after 24 hrs by paper disc diffusion technique; format: functional; conditions: read-out: IZ; summary of the method: as §2
# Candida albicans [16] = assay: Antifungal activity against Candida albicans after 48 hrs by agar streak dilution method; format: functional; summary of the method: as §4
SMILES,MIC (Bacillus cereus [1]),MIC (Escherichia coli [2]),zone of inhibition at 100 µg/mL (Listeria monocytogenes [3]),zone of inhibition at 100 µg/mL (Bacillus cereus [4]),MIC (Listeria monocytogenes [5]),MIC (Staphylococcus aureus [6]),MIC (Pseudomonas aeruginosa [7]),zone of inhibition at 100 µg/mL (Aspergillus flavus [8]),MIC (Aspergillus flavus [9]),zone of inhibition at 100 µg/mL (Salmonella typhimurium [10]),zone of inhibition at 100 µg/mL (Escherichia coli [11]),inhibition zone (IZ) (Candida albicans [12]),zone of inhibition at 100 µg/mL (Pseudomonas aeruginosa [13]),MIC (Salmonella typhimurium [14]),zone of inhibition at 100 µg/mL (Staphylococcus aureus [15]),MIC (Candida albicans [16]),inhibition zone (IZ) (Aspergillus flavus [8]),zone of inhibition at 100 µg/mL (Candida albicans [12]; read-out: IZ)
Cc1ccc(/C=N/NC(=O)c2ccc(-n3c(-c4ccccc4)nc4c(Br)cc(Br)cc4c3=O)cc2)cc1,35 µg/mL,40 µg/mL,13 mm,11 mm,30 µg/mL,25 µg/mL,2.5 µg/mL,12 mm,20 µg/mL,15 mm,11 mm,inactive,15 mm,5 µg/mL,12 mm,,,
O=C(N/N=C/c1ccccc1)c1ccc(-n2c(-c3ccccc3)nc3c(Br)cc(Br)cc3c2=O)cc1,30 µg/mL,45 µg/mL,13 mm,12 mm,35 µg/mL,25 µg/mL,50 µg/mL,10 mm,25 µg/mL,10 mm,11 mm,inactive,12 mm,> 50 µg/mL,12 mm,,,
CCOC(=O)c1ccc(-n2c(-c3ccccc3)nc3c(Br)cc(Br)cc3c2=O)cc1,50 µg/mL,50 µg/mL,14 mm,9 mm,25 µg/mL,1.56 µg/mL,50 µg/mL,10 mm,25 µg/mL,16 mm,11 mm,inactive,12 mm,3.12 µg/mL,17 mm,,,
O=C1CC(=O)N(C(=O)c2ccc(-n3c(-c4ccccc4)nc4c(Br)cc(Br)cc4c3=O)cc2)N1,> 50 µg/mL,,10 mm,10 mm,> 50 µg/mL,> 50 µg/mL,> 50 µg/mL,18 mm,1.9 µg/mL,12 mm,,inactive,11 mm,50 µg/mL,9 mm,,,
O=C(N/N=C/c1ccccc1O)c1ccc(-n2c(-c3ccccc3)nc3c(Br)cc(Br)cc3c2=O)cc1,25.5 µg/mL,50 µg/mL,11 mm,13 mm,50 µg/mL,12.5 µg/mL,> 50 µg/mL,15 mm,10.5 µg/mL,13 mm,10 mm,inactive,11 mm,30 µg/mL,15 mm,,,
Cc1cc(C)n(C(=O)c2ccc(-n3c(-c4ccccc4)nc4c(Br)cc(Br)cc4c3=O)cc2)n1,25 µg/mL,,15 mm,13 mm,12.5 µg/mL,50 µg/mL,30 µg/mL,,,14 mm,,,12 mm,20 µg/mL,10 mm,50 µg/mL,inactive,9 mm
O=C(NN1C(=O)CSC1c1ccccc1O)c1ccc(-n2c(-c3ccccc3)nc3c(Br)cc(Br)cc3c2=O)cc1 (stereo not given),> 50 µg/mL,30 µg/mL,15 mm,9 mm,15 µg/mL,45 µg/mL,35 µg/mL,,,12 mm,13 mm,inactive,12 mm,50 µg/mL,11 mm,,inactive,
COc1ccc(/C=N/NC(=O)c2ccc(-n3c(-c4ccccc4)nc4c(Br)cc(Br)cc4c3=O)cc2)cc1,35.5 µg/mL,> 50 µg/mL,12 mm,13 mm,50 µg/mL,50 µg/mL,> 50 µg/mL,11 mm,25 µg/mL,10 mm,8 mm,inactive,11 mm,> 50 µg/mL,11 mm,,,
